Strand notation (5' to 3'): a small letter for the sugar, then the base; units joined by * are phosphorothioate-linked, units joined directly phosphodiester-linked; [ ] holds rarer units or linkages, { } end groups; capitals alone tell only the bases. d = 2'-deoxy (DNA)
Legend:
[1] = system: primary mouse BMEC monolayers; experiment: Transport; assay type: cell-based; conditions: 1 μg/mL unlabeled Aβ42 added to abluminal chamber; n = 13-15/group
In short: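 Primary mouse brain endothelial cells were isolated by enzyme digestion and Percoll gradient. They were seeded at 4 × 10^4 cells/insert on fibronectin/collagen IV-coated 0.33 cm2, 0.4 μm polyester Transwells and grown to confluence (~3 days) in DMEM/F-12 with 20% plasma-derived serum, bFGF and 500 nM hydrocortisone. Assays ran in HEPES buffer pH 7.4 with 1% BSA. Radio-iodinated Aβ42 (1 × 10^6 cpm/mL) was placed in the loading chamber, with or without unlabelled Aβ42 (1 μg/mL). TCA-precipitable counts were used to give clearance and membrane-corrected permeability (cm/min).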

[2] = Saturability of brain uptake for cocktail ODNs; assay type: in vivo; conditions: 10 μg/mouse unlabeled PS-ODN i.v., brain/serum ratio at 30 min; n = 8-9/group
In short: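 Labelled 19mer or 23mer (5 × 10^5 cpm/200 μl lactated Ringer's–1% BSA) was given i.v. with or without 10 μg/mouse of the corresponding unlabelled phosphorothioate oligonucleotide. Brain and serum were collected 30 min after injection. Results were expressed as brain/serum ratios.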

[3] = In vivo brain-to-blood efflux rate of i.c.v. P-Olg; design: species or system mouse; conditions: after i.c.v. injection, 5 × 10^3 cpm/μl, 2-20 min; n = 2-3 mice/time point
In short: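 Oligonucleotide was kinase-labelled, ethanol-precipitated, stored at −70°C and used within 48 h. After i.c.v. injection into anaesthetised mice, animals were decapitated at 2, 5, 10 or 20 min and brain radioactivity counted. The t = 0 level came from urethane-overdosed mice. Log % injected dose was plotted against time, and the slope (efflux rate) was obtained by linear regression. n = 2–3 mice/time point.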

LRP-1 [4] = experiment: Immunohistochemistry of LRP-1 in isolated mouse brain microvessels; assay type: cell-based; conditions: isolated MBMs, 10 μg/mL, 24 h; buffer = 100%; n = 5-6 slides/group
In short: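 Cerebral cortices from 10–12 adult male CD-1 mice, meninges removed, were homogenised in cold HEPES/dextran stock buffer. Microvessels were isolated by nylon-mesh filtration and dextran centrifugation, then kept in incubation buffer pH 7.4. They were exposed to buffer, random antisense or antisense cocktail (10 μg/mL) for 24 h. Vessels were heat-fixed, fixed in 3.7% formaldehyde and Triton-permeabilised, then stained overnight at 4°C with anti-LRP-1 antibody (10 μg/mL). Mean fluorescence was measured from 5–6 […]/group.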

LRP-1 [5] = molecular target: LRP-1 (Mus musculus, UniProt Q91ZX7); experiment: Inhibition by RAP of brain-to-blood efflux of i.c.v. I-Aβ42; assay type: in vivo; conditions: n = 9/group
Chain of LRP-1 (Mus musculus, UniProt Q91ZX7) (Q91ZX7 20-4545): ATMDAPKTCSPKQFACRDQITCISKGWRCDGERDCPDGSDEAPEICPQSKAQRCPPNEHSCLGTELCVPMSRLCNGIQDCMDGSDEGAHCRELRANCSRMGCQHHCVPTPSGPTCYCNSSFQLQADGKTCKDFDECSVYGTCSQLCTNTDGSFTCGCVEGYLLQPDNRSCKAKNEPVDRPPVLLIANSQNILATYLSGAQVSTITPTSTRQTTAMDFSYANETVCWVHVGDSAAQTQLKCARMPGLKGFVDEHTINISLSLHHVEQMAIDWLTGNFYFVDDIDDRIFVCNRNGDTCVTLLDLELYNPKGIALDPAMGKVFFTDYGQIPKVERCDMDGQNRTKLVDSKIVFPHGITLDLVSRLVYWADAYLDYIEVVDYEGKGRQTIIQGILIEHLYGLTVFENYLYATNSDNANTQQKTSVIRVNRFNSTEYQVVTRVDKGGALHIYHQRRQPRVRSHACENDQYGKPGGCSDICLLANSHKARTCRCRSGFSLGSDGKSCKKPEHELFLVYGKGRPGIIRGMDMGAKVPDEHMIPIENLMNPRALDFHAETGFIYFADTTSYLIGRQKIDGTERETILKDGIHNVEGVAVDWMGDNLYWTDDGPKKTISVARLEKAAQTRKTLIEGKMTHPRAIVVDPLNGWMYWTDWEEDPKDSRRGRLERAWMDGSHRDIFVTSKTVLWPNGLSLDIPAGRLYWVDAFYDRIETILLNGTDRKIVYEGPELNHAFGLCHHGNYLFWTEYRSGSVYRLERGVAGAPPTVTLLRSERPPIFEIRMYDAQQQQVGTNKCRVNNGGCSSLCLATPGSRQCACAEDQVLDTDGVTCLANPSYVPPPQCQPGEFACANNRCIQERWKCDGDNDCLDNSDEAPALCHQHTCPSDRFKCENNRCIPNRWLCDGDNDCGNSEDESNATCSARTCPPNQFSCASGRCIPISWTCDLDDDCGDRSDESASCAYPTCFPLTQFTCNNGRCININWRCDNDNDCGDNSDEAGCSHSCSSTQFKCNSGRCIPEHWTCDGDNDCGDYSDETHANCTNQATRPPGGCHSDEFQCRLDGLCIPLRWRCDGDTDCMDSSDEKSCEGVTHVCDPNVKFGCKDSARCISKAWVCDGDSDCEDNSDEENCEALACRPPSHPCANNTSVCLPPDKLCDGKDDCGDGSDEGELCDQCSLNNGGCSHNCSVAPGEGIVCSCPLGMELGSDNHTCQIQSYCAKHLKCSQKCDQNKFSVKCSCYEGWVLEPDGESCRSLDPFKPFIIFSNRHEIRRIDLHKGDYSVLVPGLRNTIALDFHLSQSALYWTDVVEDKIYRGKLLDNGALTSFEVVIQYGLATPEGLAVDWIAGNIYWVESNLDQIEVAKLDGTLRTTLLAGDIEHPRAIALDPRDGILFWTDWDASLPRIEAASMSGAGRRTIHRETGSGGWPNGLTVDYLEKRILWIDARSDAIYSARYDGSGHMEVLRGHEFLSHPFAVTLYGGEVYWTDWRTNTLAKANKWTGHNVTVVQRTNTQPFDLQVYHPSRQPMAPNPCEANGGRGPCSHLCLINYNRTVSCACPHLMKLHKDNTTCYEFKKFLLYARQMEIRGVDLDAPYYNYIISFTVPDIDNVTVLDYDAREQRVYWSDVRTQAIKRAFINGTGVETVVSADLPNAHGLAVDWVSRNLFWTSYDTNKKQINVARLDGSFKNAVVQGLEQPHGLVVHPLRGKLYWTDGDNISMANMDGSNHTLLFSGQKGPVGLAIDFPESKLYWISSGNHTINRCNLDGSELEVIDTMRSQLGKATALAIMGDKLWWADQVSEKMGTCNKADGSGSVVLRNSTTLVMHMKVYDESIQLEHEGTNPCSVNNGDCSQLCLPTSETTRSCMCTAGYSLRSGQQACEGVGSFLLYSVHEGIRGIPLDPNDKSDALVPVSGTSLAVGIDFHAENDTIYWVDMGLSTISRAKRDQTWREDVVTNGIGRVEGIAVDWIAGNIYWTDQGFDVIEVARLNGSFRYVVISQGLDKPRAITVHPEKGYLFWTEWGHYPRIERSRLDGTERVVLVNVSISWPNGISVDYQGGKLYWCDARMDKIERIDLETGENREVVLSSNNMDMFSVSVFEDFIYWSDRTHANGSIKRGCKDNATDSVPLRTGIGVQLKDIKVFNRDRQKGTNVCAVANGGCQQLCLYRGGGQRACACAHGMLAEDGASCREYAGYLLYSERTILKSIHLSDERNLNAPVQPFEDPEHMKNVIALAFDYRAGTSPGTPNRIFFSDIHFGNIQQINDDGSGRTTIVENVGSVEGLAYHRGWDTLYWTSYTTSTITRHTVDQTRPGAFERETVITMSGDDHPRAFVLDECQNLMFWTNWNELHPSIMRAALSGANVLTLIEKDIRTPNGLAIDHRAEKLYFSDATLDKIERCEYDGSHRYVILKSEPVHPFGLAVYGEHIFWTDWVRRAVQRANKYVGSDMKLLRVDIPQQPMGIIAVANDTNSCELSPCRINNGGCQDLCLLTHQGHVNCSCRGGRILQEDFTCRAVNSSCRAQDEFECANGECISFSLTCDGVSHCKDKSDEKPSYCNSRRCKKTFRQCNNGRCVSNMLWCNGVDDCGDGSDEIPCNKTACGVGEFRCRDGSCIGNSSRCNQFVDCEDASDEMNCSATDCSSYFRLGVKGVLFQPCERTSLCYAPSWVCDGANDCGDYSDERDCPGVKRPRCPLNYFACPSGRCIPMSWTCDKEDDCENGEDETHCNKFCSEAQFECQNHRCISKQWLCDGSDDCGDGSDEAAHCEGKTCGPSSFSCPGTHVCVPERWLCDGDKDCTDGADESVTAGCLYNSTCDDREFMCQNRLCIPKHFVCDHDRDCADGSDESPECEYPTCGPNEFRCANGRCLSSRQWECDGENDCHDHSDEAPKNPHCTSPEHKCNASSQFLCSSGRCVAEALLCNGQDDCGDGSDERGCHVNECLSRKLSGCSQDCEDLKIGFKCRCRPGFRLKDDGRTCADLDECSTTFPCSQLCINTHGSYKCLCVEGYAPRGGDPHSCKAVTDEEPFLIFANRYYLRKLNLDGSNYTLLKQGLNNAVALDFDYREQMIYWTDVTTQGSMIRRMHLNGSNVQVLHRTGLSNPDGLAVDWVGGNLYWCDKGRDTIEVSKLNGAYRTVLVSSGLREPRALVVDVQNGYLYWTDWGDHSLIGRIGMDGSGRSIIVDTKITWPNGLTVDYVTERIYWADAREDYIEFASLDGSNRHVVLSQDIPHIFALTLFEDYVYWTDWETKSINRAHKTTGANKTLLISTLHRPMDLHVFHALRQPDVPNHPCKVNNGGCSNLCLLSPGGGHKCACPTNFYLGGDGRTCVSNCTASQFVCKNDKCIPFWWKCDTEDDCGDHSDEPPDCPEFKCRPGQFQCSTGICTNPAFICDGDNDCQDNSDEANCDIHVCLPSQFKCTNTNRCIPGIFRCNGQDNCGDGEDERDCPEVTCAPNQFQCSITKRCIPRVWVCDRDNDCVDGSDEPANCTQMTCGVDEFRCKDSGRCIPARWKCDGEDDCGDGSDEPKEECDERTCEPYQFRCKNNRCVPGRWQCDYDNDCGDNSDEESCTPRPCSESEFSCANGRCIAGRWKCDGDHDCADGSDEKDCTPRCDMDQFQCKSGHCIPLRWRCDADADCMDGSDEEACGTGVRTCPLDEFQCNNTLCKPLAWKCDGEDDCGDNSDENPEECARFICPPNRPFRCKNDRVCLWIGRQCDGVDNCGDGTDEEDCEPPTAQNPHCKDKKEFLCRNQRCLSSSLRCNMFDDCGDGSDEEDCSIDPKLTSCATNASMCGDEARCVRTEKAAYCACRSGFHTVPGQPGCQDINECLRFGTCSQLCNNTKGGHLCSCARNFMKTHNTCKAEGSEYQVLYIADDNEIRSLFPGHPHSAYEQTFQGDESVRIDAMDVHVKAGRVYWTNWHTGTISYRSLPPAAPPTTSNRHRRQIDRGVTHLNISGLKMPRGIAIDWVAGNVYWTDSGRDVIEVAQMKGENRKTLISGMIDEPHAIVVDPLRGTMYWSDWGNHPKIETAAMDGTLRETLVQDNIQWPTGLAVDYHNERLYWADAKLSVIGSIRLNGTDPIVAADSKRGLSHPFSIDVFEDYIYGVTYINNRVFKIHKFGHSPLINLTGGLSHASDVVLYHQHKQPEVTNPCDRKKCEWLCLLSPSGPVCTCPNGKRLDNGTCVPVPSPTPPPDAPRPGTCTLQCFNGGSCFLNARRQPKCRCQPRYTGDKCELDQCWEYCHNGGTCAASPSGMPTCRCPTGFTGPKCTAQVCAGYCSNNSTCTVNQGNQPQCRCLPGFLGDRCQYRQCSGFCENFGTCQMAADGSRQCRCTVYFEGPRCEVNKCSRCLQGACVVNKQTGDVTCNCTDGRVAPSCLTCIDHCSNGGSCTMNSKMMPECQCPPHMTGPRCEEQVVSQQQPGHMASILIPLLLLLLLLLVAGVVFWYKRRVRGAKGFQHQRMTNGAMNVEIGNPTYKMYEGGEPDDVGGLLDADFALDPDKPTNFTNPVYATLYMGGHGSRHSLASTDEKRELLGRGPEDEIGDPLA

| Substance | brain uptake on co-administration of unlabeled PS-ODN (saturability) [2] | half-time clearance from brain [3] [min] | further results |
| --- | --- | --- | --- |
| Aβ42: 42 amino acid murine Aβ (Bachem), unlabeled, used as competitor of I-Aβ42 transport | – | – | abluminal-to-luminal transport of I-Aβ42 (saturability) [1]: significantly (p < 0.01) inhibited |
| P-19mer: 19mer (Anti-LRP1) phosphorothioate ODN 5′-(_P=S)TGATTTGGTCTCTGCAGGC-3′, directed at an LRP-1 coding region (nt 559–541) (antisense dT*dG*dA*dT*dT*dT*dG*dG*dT*dC*dT*dC*dT*dG*dC*dA*dG*dG*dC) | not significantly decreased | 231.5 | – |
| P-23mer: 23mer (Anti-LRP1) phosphorothioate ODN 5′-(_P=S)GTGTGGGCCGATGCAAACAGCAG-3′, designed to bind the translation start site (nt 442–418) (antisense dG*dT*dG*dT*dG*dG*dG*dC*dC*dG*dA*dT*dG*dC*dA*dA*dA*dC*dA*dG*dC*dA*dG) | significantly decreased | 47.8 | – |
| random antisense: 21mer (Random) control PS-ODN 5′-(_P=S)GAGAAGGTTGTGTGATCTTCA, no sequence homology with any mouse genes (antisense dG*dA*dG*dA*dA*dG*dG*dT*dT*dG*dT*dG*dT*dG*dA*dT*dC*dT*dT*dC*dA) | – | – | mean fluorescent intensity (LRP-1 immunofluorescence) (LRP-1 [4]): 111.14% |
| receptor-associated protein [RAP] | – | – | brain-to-blood efflux of i.c.v. administered I-Aβ42 (LRP-1 [5]): inhibits |

Source: article PMC2802833 (Journal of Alzheimer's disease : JAD, 2009)
